Laboratory results from ChEMBL document CHEMBL3297699, “Synthesis of novel fluoro analogues of MKC442 as microbicides” (J Med Chem, 2014).
pEC50: −log10 of the molar value.

Assays:
[1] = test system: Human immunodeficiency virus 1; test: Antiviral activity against MC1220-resistant HIV1 harboring RT 100I, 179D, 181C mutant infected in human MT4 cells assessed as inhibition of virus-induced cytopathogenicity after 4 days by MTT assay; type: functional, organism-based; conditions: Human immunodeficiency virus 1, MT4, 96 h
Outline: (§1)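 MT-4 cells grown at 37 °C, 5% CO2 in RPMI-1640 with 10% FCS, penicillin and streptomycin. Compounds taken up in DMSO at […] (stock), then diluted in medium. 1 × 10^4 cells per well with serial compound dilutions, then HIV-1 inoculum sized to give complete cytopathogenicity by day 4. Viability read by MTT. […] Mean of three independent determinations.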

[2] = test system: Human immunodeficiency virus 1; test: Antiviral activity against TMC125-resistant HIV1 harboring RT 109M, 138K, 190E mutant infected in human MT4 cells assessed as inhibition of virus-induced cytopathogenicity after 4 days by MTT assay; type: functional, organism-based; conditions: Human immunodeficiency virus 1, MT4, 96 h; outline: as §1
[3] = Cytotoxicity against human MT4 cells after 96 hrs by MTT assay; type: cell-based
Outline: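 Serial compound dilutions (from DMSO stocks at […]) are added, then cells are held 96 h at 37 °C in humidified 5% CO2. Viability is read by MTT. The value is the concentration reducing proliferation by 50%, as the mean of three independent determinations, run in parallel with the antiviral assays.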

[4] = test system: Human immunodeficiency virus 1; test: Antiviral activity against wild type HIV1 3B infected in human MT4 cells assessed as inhibition of virus-induced cytopathogenicity after 4 days by MTT assay; type: functional, organism-based; conditions: Human immunodeficiency virus 1, 3B, MT4, 96 h; outline: as §1
[5] = test system: Human immunodeficiency virus 1; test: Antiviral activity against zidovudine-resistant HIV1 harboring RT 67N, 70R, 215F, 219Q mutant infected in human MT4 cells assessed as inhibition of virus-induced cytopathogenicity after 4 days by MTT assay; type: functional, organism-based; conditions: Human immunodeficiency virus 1, MT4, 96 h; outline: as §1
[6] = test system: Human immunodeficiency virus 1; test: Antiviral activity against efavirenz-resistant HIV1 harboring RT 100I, 103R, 179D, 225H mutant infected in human MT4 cells assessed as inhibition of virus-induced cytopathogenicity after 4 days by MTT assay; type: functional, organism-based; conditions: Human immunodeficiency virus 1, MT4; outline: as §1
[7] = test system: Human immunodeficiency virus 1; test: Antiviral activity against 6-[(3,5-Dimethylphenyl)fluoromethyl]-5-ethyl-1-{[[4-(3-hydroxyprop-1-ynyl)benzyl]oxy]methyl}pyrimidine-2,4(1H,3H)-dione-resistant HIV1 harboring RT 106I, 181C mutant infected in human MT4 cells assessed as inhibition of virus-induced cytopathogenicity after 4 days by MTT assay; type: functional, organism-based; conditions: Human immunodeficiency virus 1, MT4; outline: as §1
[8] = test system: Human immunodeficiency virus 1; test: Antiviral activity against TMC120-resistant HIV1 harboring RT 100I, 138G mutant infected in human MT4 cells assessed as inhibition of virus-induced cytopathogenicity after 4 days by MTT assay; type: functional, organism-based; conditions: Human immunodeficiency virus 1, MT4, 96 h; outline: as §1
[9] = test system: Human immunodeficiency virus 1; test: Antiviral activity against saquinavir-resistant HIV1 infected in human MT4 cells assessed as inhibition of virus-induced cytopathogenicity after 4 days by MTT assay; type: functional, organism-based; conditions: Human immunodeficiency virus 1, MT4, 96 h; outline: as §1
[10] = test system: Human immunodeficiency virus 1; test: Antiviral activity against […] HIV1 harboring 103N, 181C mutant infected in human MT4 cells assessed as inhibition of virus-induced cytopathogenicity after 4 days by MTT assay; type: functional, organism-based; conditions: Human immunodeficiency virus 1, MT4, 96 h; outline: as §1
[11] = test system: Human immunodeficiency virus 1; test: Antiviral activity against […] HIV1 harboring Y181C mutant infected in human MT4 cells assessed as inhibition of virus-induced cytopathogenicity after 4 days by MTT assay; type: functional, organism-based; conditions: Human immunodeficiency virus 1, MT4, 96 h; outline: as §1
[12] = test system: Human immunodeficiency virus 1; test: Antiviral activity against MDR-resistant HIV1 harboring 41L, 74V, 106A, 215Y mutant infected in human MT4 cells assessed as inhibition of virus-induced cytopathogenicity after 4 days by MTT assay; type: functional, organism-based; conditions: Human immunodeficiency virus 1, MT4, 96 h; outline: as §1
[13] = test system: Human immunodeficiency virus 1; test: Antiviral activity against HIV1 CRF02 infected in human dendritic cells assessed as inhibition of p24 in supernatants; conditions: Human immunodeficiency virus 1, CRF02, dendritic cells
[14] = test system: Human immunodeficiency virus 1; test: Antiviral activity against HIV1 CRF01 infected in human dendritic cells assessed as inhibition of p24 in supernatants; conditions: Human immunodeficiency virus 1, CRF01, dendritic cells
[15] = test system: Human immunodeficiency virus 1; test: Antiviral activity against HIV1 MP411 infected in human dendritic cells assessed as inhibition of p24 in supernatants; conditions: Human immunodeficiency virus 1, MP411, dendritic cells
[16] = test system: Human immunodeficiency virus 1; test: Antiviral activity against HIV1 infected in human MT4 cells assessed as lowest compound concentration required to irreversibly knock out vial multiplication treated 4 hrs before infection measured after 40 days by MTT assay; type: functional
Outline: (§2)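 HIV-1-infected MT-4 cells at high MOI (5−10 CCID50/cell) in 40-day assays. Compound is given continuously (chronic), for only the first 4 h after infection, or for 4 h immediately before infection. Cells are resuspended at 10^5 cells/mL every 4 days. The value is the lowest concentration that irreversibly knocks out HIV-1 multiplication, as the mean of three independent determinations.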

[17] = test system: Human immunodeficiency virus 1; test: Antiviral activity against HIV1 MP1308 infected in human dendritic cells assessed as inhibition of p24; conditions: Human immunodeficiency virus 1, MP1308, dendritic cells
[18] = test system: Human immunodeficiency virus 1; test: Antiviral activity against HIV1 MP1033 infected in human dendritic cells assessed as inhibition of p24; conditions: Human immunodeficiency virus 1, MP1033, dendritic cells
[19] = test system: Human immunodeficiency virus 1; test: Antiviral activity against NRTI-resistant HIV1 MP1315 infected in human dendritic cells assessed as inhibition of p24 in supernatants; conditions: Human immunodeficiency virus 1, MP1315, dendritic cells
[20] = test system: Human immunodeficiency virus 1; test: Antiviral activity against HIV1 MP634 infected in human dendritic cells assessed as inhibition of p24 in supernatants; conditions: Human immunodeficiency virus 1, MP634, dendritic cells
[21] = test system: Human immunodeficiency virus 1; test: Antiviral activity against HIV1 infected in human MT4 cells assessed as lowest compound concentration required to irreversibly knock out vial multiplication treated 4 hrs after infection measured after 40 days by MTT assay; type: functional; outline: as §2
[22] = test system: Human immunodeficiency virus 1; test: Antiviral activity against HIV1 infected in human MT4 cells assessed as lowest compound concentration required to irreversibly knock out vial multiplication treated by chronic treatment measured after 40 days by MTT assay; type: functional; outline: as §2
[23] = Cytotoxicity against human MT4 cells after 40 days by MTT assay; type: cell-based
Outline: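 Mock-infected MT-4 cells at 1 × 10^5 cells/mL, 37 °C, with various compound concentrations for 40 days. One-tenth of the culture is moved every 3−4 days into fresh drug-containing medium at low density to keep growth exponential. Viability is read by MTT at each passage. The value is the maximum concentration still allowing exponential proliferation, as the mean of three determinations.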

[24] = test system: Human immunodeficiency virus 1; test: Antiviral activity against HIV1 W5269 infected in human dendritic cells assessed as inhibition of p24 production; conditions: Human immunodeficiency virus 1, W5269, dendritic cells

SMILES | pEC50 [1] | pEC50 [2] | CC50 at 96 h [3] | pEC50 [4] | pEC50 [5] | pEC50 [6] | pEC50 [7] | pEC50 [8] | pEC50 [9] | pEC50 [10] | pEC50 [11] | pEC50 [12] | further results
CC(C)(C)NC(=O)[C@@H]1C[C@@H]2CCCC[C@@H]2CN1C[C@@H](O)[C@H](Cc1ccccc1)NC(=O)[C@H](CC(N)=O)NC(=O)c1ccc2ccccc2n1 | 8.00 | 8.00 | 15 µM | 7.70 | 8.00 | 8.00 | 7.70 | 7.70 | 7.05 | 8.00 | 7.70 | 7.70 | –
CCOCn1c(C(F)c2cc(C)cc(C)c2)c(CC)c(=O)[nH]c1=O (configuration not stated) | – | – | 85 µM | 8.30 | 7.40 | 5.22 | – | – | 5.05 | 5.70 | 6.52 | – | –
C=CCOCn1c(C(F)c2cc(C)cc(C)c2)c(CC)c(=O)[nH]c1=O (configuration not stated) | – | – | 64 µM | 8.40 | 7.30 | 5.70 | – | – | 5.38 | 5.80 | 6.70 | – | –
C=C(C)COCn1c(C(F)c2cc(C)cc(C)c2)c(CC)c(=O)[nH]c1=O (configuration not stated) | – | – | 40 µM | 8.10 | 7.15 | 5.40 | – | – | 5.42 | 5.15 | 6.40 | 5.47 | –
CCc1c(C(F)c2cc(C)cc(C)c2)n(COCc2ccc(I)cc2)c(=O)[nH]c1=O (configuration not stated) | – | – | 43 µM | 6.40 | 6.52 | 5.85 | – | – | 5.92 | 5.70 | 6.70 | 5.82 | –
CCc1c(C(F)c2cc(C)cc(C)c2)[nH]c(=O)n(COCc2ccc(I)cc2)c1=O (configuration not stated) | – | – | > 100 µM | 5.05 | 4.96 | < 4.00 | – | – | 4.64 | < 4.00 | < 4.00 | < 4.00 | –
CCc1c(C(F)c2cc(C)cc(C)c2)n(COCc2ccc(C#CC=O)cc2)c(=O)[nH]c1=O (configuration not stated) | – | – | 27 µM | 7.10 | 7.00 | 5.62 | – | – | 5.28 | 4.85 | 6.40 | 5.64 | –
Cc1cc(C)c(Nc2ccnc(Nc3ccc(C#N)cc3)n2)c(C)c1 [DAPIVIRINE] | 7.00 | < 4.70 | 2 µM | 8.52 | 9.00 | 6.70 | 7.00 | < 4.70 | 8.52 | 7.30 | 7.40 | 8.70 | EC99 [13]: 0.01 µM; EC99 [14]: 0.01 µM; EC99 [15]: 0.01 µM; Activity [16]: >20 µM; EC99 [17]: 0.01 µM; EC99 [18]: 0.01 µM; EC99 [19]: 0.0001 µM; EC99 [20]: 0.01 µM; Activity [21]: >20 µM; Activity [22]: 0.1 µM; MNTC at 960 h [23]: 300 nM
O=C1Nc2ccc(Cl)cc2[C@@](C#CC2CC2)(C(F)(F)F)O1 [EFAVIRENZ] | 7.00 | 5.15 | – | – | 8.70 | 5.22 | 7.22 | 7.05 | – | 7.10 | – | 8.40 | EC99 [13]: 0.01 µM; EC99 [14]: 0.01 µM; EC99 [17]: 0.01 µM; EC99 [18]: 0.01 µM; EC99 [24]: 0.01 µM; EC99 [19]: ≤ 0.0001 µM; EC99 [20]: 0.01 µM
CCOCn1c(Cc2ccccc2)c(C(C)C)c(=O)[nH]c1=O [EMIVIRINE] | – | – | > 100 µM | – | 7.10 | 4.00 | – | – | 7.22 | < 4.00 | < 5.00 | 5.82 | –
Cc1cc(C#N)cc(C)c1Oc1nc(Nc2ccc(C#N)cc2)nc(N)c1Br [ETRAVIRINE] | 7.52 | 6.70 | – | – | 9.00 | 6.52 | 7.00 | 7.15 | – | 8.00 | 8.00 | 9.00 | –
Cc1ccnc2c1NC(=O)c1cccnc1N2C1CC1 [NEVIRAPINE] | 5.40 | < 4.70 | > 100 µM | – | 7.22 | < 5.00 | < 4.70 | 6.00 | – | < 5.00 | < 5.00 | 5.52 | –
Cc1cn([C@H]2C[C@H](N=[N+]=[N-])[C@@H](CO)O2)c(=O)[nH]c1=O [ZIDOVUDINE] | 8.05 | 8.10 | – | 8.00 | 6.70 | 8.00 | 8.00 | 8.00 | – | 8.00 | 7.70 | 6.70 | –
